Experimental data from different studies.
Each line is one published result; the experiments were not run side by side.
AVPR2: Vasopressin V2 receptor (AVPR2, Homo sapiens, UniProt P30518)
APC: Adenomatous polyposis coli protein (APC, Homo sapiens, UniProt P25054)
Palmitoyl-protein thioesterase 1: Palmitoyl-protein thioesterase 1 (Homo sapiens, UniProt P50897)
HTR1E: 5-hydroxytryptamine receptor 1E (HTR1E, Homo sapiens, UniProt P28566)

CC1=NN(/C(=N\c2ccc(Br)cc2)Nc2nnc(C)s2)C(c2ccc(C)cc2)S1 (stereo not drawn)  EC50 (AVPR2; cAMP, positive allosteric modulator): 17.6 µM
CC(C)C[C@H](NC(=O)[C@H](Cc1ccc2ccccc2c1)NC(=O)[C@H](CCC(=O)O)NC(=O)c1cccc([N+](=O)[O-])c1)C(=O)NC1CC1c1ccccc1 (stereo partly drawn)  IC50 (APC; ligand displacement, FP): 41.7 µM
CCCNC(=O)NS(=O)(=O)c1ccc(Cl)cc1  Kd (Palmitoyl-protein thioesterase 1; binding, MST): 0.201 µM
CSc1nccc(C(=O)N[C@@H](CCC(=O)O)C(=O)N[C@@H](Cc2ccc3ccccc3c2)C(=O)N[C@@H](CC(C)C)C(=O)NC2CC2c2ccccc2)n1 (stereo partly drawn)  Kd (APC; binding, SPR): 0.62 µM
CC(C)=CCNc1ncnc2c1ncn2[C@@H]1O[C@H](CO)[C@@H](O)[C@H]1O  EC50 (Adenosine receptor A3 (ADORA3, Homo sapiens, UniProt P0DMS8, L264F); G protein activation, agonist): 3.4 µM
CC1=NN(/C(=N/c2nnc(C)s2)Nc2ccc(C)c(C)c2)C(c2ccsc2)S1 (stereo not drawn)  EC50 (AVPR2; cAMP, positive allosteric modulator): > 50 µM
[H]/N=C(\N/C(=N/[H])Nc1ccc(Cl)cc1)NC(C)C  Kd (Palmitoyl-protein thioesterase 1; binding, MST): 0.808 µM
CC1=NN(/C(=N/c2nnc(C)s2)Nc2ccc(C)c(C)c2)C(c2ccc(-c3ccccc3C(F)(F)F)cc2)S1 (stereo not drawn)  EC50 (AVPR2; cAMP, positive allosteric modulator): 36 µM
CO[C@H]1C[C@@H]2CC[C@@H](C)[C@@](O)(O2)C(=O)C(=O)N2CCCC[C@H]2C(=O)O[C@H]([C@H](C)C[C@@H]2CC[C@@H](OC(=O)C(C)(CO)CO)[C@H](OC)C2)CC(=O)[C@H](C)/C=C(\C)[C@@H](O)[C@@H](OC)C(=O)[C@H](C)C[C@H](C)/C=C/C=C/C=C/1C  Kd (Ferroptosis suppressor protein 1 (AIFM2, Homo sapiens, UniProt Q9BRQ8); binding, ITC): ~5.28 µM
CCc1cccc(C(=O)N[C@@H](CCC(=O)O)C(=O)N[C@@H](Cc2ccc3ccccc3c2)C(=O)N[C@@H](CC(C)C)C(=O)NC2CC2c2ccccc2)c1 (stereo partly drawn)  IC50 (APC; ligand displacement, FP): 25.1 µM
CC1=NN(/C(=N/c2nnc(C)s2)Nc2ccc(C)c(C)c2)C(c2cccc(-c3ccccc3)c2)S1 (stereo not drawn)  EC50 (AVPR2; cAMP, positive allosteric modulator): > 50 µM
CN1Cc2c(N)cccc2C(=O)N1C1CCC(=O)NC1=O (stereo not drawn)  DC50 (Cereblon/Casein kinase I alpha (CSNK1A1/CRBN, Homo sapiens, UniProt P48729+Q96SW2); protein level, degrader, luciferase): > 10 µM
C#Cc1cccc(C(=O)N[C@@H](CCC(=O)O)C(=O)N[C@@H](Cc2ccc3ccccc3c2)C(=O)N[C@@H](CC(C)C)C(=O)NC2CC2c2ccccc2)c1 (stereo partly drawn)  IC50 (APC; ligand displacement, FP): 24 µM
Cc1ccc(Sc2ccccc2N2CCNCC2)c(C)c1  EC50 (HTR1E; G protein activation, agonist, BRET): 1.96 µM
CC1=NN(/C(=N\c2ccccc2C)Nc2nnc(C)s2)C(c2ccc(C)cc2)S1 (stereo not drawn)  EC50 (AVPR2; cAMP, positive allosteric modulator): 20.8 µM
CC(C)C[C@H](NC(=O)[C@H](Cc1ccccc1)NC(=O)[C@H](CCC(=O)O)NC(=O)c1ccncn1)C(=O)NC1CC1c1ccccc1 (stereo partly drawn)  Kd (APC; binding, SPR): 67 µM
CN1CCN2c3ccccc3Cc3ccccc3C2C1 (stereo not drawn)  EC50 (HTR1E; G protein activation, agonist, BRET): 0.123 µM
CC1=NN(/C(=N/c2nnc(C)s2)Nc2ccc(C)c(C)c2)C(c2cc(F)c(F)c(F)c2)S1 (stereo not drawn)  EC50 (AVPR2; cAMP, positive allosteric modulator): > 50 µM
O=C(CCCCCN1CCN(c2ccccc2-c2ccccc2)CC1)NC1CCCc2ccccc21 (stereo not drawn)  EC50 (HTR1E; G protein activation, agonist, BRET): 1.75 µM
NC(=O)N[C@@H](CCC(=O)O)C(=O)O  Kd (Palmitoyl-protein thioesterase 1; binding, MST): 1.27 µM
CCc1ccc(/N=C(/Nc2nnc(C)s2)N2N=C(C)SC2c2ccc(C)cc2)cc1 (stereo not drawn)  EC50 (AVPR2; cAMP, positive allosteric modulator): 15.8 µM
CCCN1C[C@H](CSC)C[C@@H]2c3cccc4[nH]cc(c34)C[C@H]21  EC50 (HTR1E; G protein activation, agonist, BRET): 1.9 µM
CC(C)C[C@H](NC(=O)[C@H](Cc1ccc2ccccc2c1)NC(=O)[C@H](CCC(=O)O)NC(=O)c1ccnc(F)c1)C(=O)NC1CC1c1ccccc1 (stereo partly drawn)  IC50 (APC; ligand displacement, FP): 42.7 µM
Nc1nnc(-c2ccccc2O)cc1N1CCN(Cc2ccc(OCCOCCNc3cccc4c3C(=O)N(C3CCC(=O)NC3=O)C4=O)c(F)c2)CC1 (stereo not drawn)  DC50 (SWI/SNF-related matrix-associated actin-dependent regulator of chromatin subfamily A member 2 (SMARCA2, Homo sapiens, UniProt P51531); protein level, degrader, western blot): 0.064 µM
CN1CCC(=C2c3ccccc3Sc3ccccc32)CC1  EC50 (HTR1E; G protein activation, agonist, BRET): 0.33 µM
CC1=NN(/C(=N\c2ccc(C)cc2)Nc2nnc(C)s2)C(c2ccc(C)cc2)S1 (stereo not drawn)  EC50 (AVPR2; cAMP, positive allosteric modulator): 24.2 µM
CSc1ncc(Br)c(C(=O)N[C@@H](CCC(=O)O)C(=O)N[C@@H](Cc2ccc3ccccc3c2)C(=O)N[C@@H](CC(C)C)C(=O)N[C@@H]2C[C@H]2c2ccccc2)n1  Kd (APC; binding, SPR): 0.23 µM
CN1CCC(=C2c3ccccc3C=Cc3ccccc32)CC1  EC50 (HTR1E; G protein activation, agonist, BRET): 2.04 µM
N#C[C@@]12C[C@@H]1[C@@H](n1cnc3c(N[C@@H](C4CCC4)C4CC4)nc(I)nc31)[C@H](O)[C@@H]2O  Ki (Adenosine receptor A3 (ADORA3, Homo sapiens, UniProt P0DMS8); ligand displacement, radioligand): > 1 µM
CCCCCCCC/C=C\CCCCCCCC(=O)O  Kd (Myoglobin (MB, Homo sapiens, UniProt P02144); binding, absorbance): 0.24 µM
CSc1cccc(C(=O)N[C@@H](CCC(=O)O)C(=O)N[C@@H](Cc2ccc3ccccc3c2)C(=O)N[C@@H](CC(C)C)C(=O)NC2CC2c2ccccc2)c1 (stereo partly drawn)  IC50 (APC; ligand displacement, FP): 52.5 µM
C=CCN1C[C@H](C(=O)N(CCCN(C)C)C(=O)NCC)C[C@@H]2c3cccc4[nH]cc(c34)C[C@H]21  EC50 (HTR1E; G protein activation, agonist, BRET): 1.72 µM
CN(C)c1ncnc2c1ncn2[C@@H]1O[C@H](CO)[C@@H](O)[C@H]1O  EC50 (Adenosine receptor A3 (ADORA3, Homo sapiens, UniProt P0DMS8, L264Q); G protein activation, agonist): 3.5 µM
